The M2OR odorant receptor database

Key:
Conditions in all cases: stereoisomer not certain
OR2C1 [1] = test system: OR2C1
Method in brief: (§1)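 Transient luciferase assays in mammalian cell lines were common, though methods varied by source. The values come from published papers and their supplementary material, with extra details from the original authors when needed. Responsive refers to a measured signal the original authors judged statistically different from baseline, and non-responsive (inactive) to the remainder.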
Target sequence in this assay (as listed by the source): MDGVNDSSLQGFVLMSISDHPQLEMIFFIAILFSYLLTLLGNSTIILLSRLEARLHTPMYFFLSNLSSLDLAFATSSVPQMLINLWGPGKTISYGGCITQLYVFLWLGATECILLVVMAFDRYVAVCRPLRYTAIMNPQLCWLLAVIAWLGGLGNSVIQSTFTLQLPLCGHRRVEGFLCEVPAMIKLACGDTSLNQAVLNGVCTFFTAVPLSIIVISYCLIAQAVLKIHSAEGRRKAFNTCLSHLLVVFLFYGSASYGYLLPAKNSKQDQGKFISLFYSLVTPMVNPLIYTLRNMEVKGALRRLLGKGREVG

OR2C1 [2] = test system: OR2C1; remark: listed apart in the source
Method in brief: as §1
Target sequence in this assay (as listed by the source): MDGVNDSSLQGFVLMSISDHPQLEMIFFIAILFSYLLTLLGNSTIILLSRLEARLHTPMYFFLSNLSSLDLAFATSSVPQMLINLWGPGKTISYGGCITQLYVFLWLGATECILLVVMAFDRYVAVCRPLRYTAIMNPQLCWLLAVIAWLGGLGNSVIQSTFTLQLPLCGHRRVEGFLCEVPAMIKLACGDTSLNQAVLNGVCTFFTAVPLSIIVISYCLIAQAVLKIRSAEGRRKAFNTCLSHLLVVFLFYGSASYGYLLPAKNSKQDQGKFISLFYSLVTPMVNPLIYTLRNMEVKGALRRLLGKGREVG

OR2C1 [3] = test system: T1, OR2C1; remark: listed apart in the source
T1 sequence (whole entry): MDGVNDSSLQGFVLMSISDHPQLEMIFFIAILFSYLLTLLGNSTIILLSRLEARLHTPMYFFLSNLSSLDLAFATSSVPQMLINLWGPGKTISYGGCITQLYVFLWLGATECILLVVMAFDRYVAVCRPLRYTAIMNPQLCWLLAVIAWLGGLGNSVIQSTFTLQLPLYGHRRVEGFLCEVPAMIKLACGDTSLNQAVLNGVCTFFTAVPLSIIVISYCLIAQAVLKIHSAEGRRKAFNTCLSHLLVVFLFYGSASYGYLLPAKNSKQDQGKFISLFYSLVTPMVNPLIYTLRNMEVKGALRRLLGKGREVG
Method in brief: as §1

OR2C3 (Homo sapiens) = molecular target: T2, OR2C3 (Homo sapiens) (UniProt Q8N628)
T2 sequence (whole entry): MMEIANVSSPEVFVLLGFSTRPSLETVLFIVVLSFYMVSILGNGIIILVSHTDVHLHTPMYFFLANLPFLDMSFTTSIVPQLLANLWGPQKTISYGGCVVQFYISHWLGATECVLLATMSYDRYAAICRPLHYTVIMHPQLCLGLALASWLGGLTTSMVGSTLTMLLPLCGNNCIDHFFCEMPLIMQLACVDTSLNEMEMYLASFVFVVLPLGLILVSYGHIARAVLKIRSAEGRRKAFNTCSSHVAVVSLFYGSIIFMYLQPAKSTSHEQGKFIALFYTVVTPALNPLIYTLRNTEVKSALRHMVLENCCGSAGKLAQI
Method in brief: as §1

OR2D2 (Homo sapiens) = molecular target: T3, OR2D2 (Homo sapiens) (UniProt Q9H210)
T3 sequence (whole entry): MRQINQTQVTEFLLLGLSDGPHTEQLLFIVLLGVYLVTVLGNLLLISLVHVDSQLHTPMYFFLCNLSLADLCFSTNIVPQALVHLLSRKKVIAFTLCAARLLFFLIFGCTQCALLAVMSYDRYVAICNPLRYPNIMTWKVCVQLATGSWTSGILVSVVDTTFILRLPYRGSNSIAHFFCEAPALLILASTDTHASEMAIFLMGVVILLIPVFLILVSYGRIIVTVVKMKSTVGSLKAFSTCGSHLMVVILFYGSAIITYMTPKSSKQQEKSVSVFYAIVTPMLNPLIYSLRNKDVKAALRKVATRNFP
Method in brief: as §1

OR2D3 (Homo sapiens) = molecular target: T4, OR2D3 (Homo sapiens) (UniProt Q8NGH3)
T4 sequence (whole entry): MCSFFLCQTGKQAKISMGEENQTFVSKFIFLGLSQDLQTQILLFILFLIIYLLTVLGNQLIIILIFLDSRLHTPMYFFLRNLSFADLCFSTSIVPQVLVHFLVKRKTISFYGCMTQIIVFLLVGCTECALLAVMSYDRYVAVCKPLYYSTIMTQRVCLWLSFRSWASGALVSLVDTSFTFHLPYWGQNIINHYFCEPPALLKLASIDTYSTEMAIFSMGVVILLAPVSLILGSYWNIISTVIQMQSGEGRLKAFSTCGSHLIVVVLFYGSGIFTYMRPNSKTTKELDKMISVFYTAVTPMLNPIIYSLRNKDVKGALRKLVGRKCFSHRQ
Method in brief: as §1

OR2F1 (Homo sapiens) = molecular target: T5, OR2F1 (Homo sapiens) (UniProt Q13607)
T5 sequence (whole entry): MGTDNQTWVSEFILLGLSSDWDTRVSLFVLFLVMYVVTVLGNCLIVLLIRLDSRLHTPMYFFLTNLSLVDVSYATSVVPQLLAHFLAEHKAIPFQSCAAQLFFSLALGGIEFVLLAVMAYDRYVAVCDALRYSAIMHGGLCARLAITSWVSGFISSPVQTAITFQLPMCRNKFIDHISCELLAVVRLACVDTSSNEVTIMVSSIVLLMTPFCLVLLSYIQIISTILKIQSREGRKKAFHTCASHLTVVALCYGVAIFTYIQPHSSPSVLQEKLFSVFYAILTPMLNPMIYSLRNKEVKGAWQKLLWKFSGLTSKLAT
Method in brief: as §1

OR2F2 (Homo sapiens) = molecular target: T6, OR2F2 (Homo sapiens) (UniProt O95006)
T6 sequence (whole entry): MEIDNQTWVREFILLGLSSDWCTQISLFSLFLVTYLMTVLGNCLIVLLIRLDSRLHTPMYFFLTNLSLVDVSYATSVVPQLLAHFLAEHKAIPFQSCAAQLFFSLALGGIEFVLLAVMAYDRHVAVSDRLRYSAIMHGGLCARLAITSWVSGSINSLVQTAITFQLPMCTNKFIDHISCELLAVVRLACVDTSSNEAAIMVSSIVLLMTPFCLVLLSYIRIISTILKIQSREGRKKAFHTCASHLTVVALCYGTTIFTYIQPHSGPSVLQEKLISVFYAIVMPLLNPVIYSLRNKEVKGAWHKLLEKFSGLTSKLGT
Method in brief: as §1

OR2G2 (Homo sapiens) = molecular target: T7, OR2G2 (Homo sapiens) (UniProt Q8NGZ5)
T7 sequence (whole entry): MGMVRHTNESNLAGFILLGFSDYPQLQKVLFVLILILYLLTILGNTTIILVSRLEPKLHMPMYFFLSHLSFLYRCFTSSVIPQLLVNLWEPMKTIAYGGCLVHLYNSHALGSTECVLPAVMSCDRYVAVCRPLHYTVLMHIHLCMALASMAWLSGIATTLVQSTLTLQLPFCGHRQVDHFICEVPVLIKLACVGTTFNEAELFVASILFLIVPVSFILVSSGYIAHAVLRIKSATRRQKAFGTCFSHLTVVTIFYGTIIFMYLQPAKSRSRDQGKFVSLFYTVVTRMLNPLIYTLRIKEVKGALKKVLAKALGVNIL
Method in brief: as §1

OR2G3 (Homo sapiens) = molecular target: T8, OR2G3 (Homo sapiens) (UniProt Q8NGZ4)
T8 sequence (whole entry): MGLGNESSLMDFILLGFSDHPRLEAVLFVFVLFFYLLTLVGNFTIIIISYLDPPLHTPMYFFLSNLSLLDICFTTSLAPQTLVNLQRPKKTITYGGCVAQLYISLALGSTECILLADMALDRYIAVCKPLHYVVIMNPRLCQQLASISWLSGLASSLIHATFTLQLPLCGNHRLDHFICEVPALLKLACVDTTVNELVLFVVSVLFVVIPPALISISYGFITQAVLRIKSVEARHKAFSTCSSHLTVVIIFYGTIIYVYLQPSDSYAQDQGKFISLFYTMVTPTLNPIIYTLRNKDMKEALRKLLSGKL
Method in brief: as §1

OR2G6 (Homo sapiens) = molecular target: T9, OR2G6 (Homo sapiens) (UniProt Q5TZ20)
T9 sequence (whole entry): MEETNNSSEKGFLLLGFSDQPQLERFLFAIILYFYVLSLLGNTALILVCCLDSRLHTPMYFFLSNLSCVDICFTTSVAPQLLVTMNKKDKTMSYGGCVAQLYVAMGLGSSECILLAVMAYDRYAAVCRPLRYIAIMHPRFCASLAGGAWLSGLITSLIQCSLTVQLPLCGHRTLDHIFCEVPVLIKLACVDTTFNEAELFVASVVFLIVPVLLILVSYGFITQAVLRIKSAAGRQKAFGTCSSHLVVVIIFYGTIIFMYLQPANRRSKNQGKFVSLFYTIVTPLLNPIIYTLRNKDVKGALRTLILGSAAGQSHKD
Method in brief: as §1

OR2H1 (Homo sapiens) = molecular target: T10, OR2H1 (Homo sapiens) (UniProt Q9GZK4)
T10 sequence (whole entry): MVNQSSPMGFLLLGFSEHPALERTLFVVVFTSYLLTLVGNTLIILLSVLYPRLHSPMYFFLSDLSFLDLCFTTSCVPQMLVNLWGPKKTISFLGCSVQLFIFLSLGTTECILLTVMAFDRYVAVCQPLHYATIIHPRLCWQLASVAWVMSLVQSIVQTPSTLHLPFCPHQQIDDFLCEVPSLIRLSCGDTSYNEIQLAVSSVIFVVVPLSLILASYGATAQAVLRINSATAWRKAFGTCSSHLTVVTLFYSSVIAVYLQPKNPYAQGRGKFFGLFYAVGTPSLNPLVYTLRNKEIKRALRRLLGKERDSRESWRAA
Method in brief: as §1

OR2H2 (Homo sapiens) = molecular target: T11, OR2H2 (Homo sapiens) (UniProt O95918)
T11 sequence (whole entry): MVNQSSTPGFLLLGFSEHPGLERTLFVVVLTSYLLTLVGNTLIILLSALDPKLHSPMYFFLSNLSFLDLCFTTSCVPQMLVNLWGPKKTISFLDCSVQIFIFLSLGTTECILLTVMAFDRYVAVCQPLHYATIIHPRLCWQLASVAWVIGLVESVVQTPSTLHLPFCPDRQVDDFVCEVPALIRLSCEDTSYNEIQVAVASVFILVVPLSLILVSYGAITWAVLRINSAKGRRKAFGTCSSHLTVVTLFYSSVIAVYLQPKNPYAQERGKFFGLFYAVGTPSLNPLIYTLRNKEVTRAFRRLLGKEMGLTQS
Method in brief: as §1

Measured: odorant receptor agonist call

CCCCCCCCS
active: OR2C1 [1] | OR2C1 [2] | OR2C1 [3]

CCCCCC(=O)C(C)C(C)=O (centres undefined)
not listed: OR2C1 [1] | OR2C1 [2] | OR2C1 [3]
inactive: all other assays above

CC(=O)c1c(C)c([N+](=O)[O-])c(C(C)(C)C)c([N+](=O)[O-])c1C
not listed: OR2C1 [1] | OR2C1 [2] | OR2C1 [3]
inactive: all other assays above

CC(=O)OCc1ccccc1
inactive: OR2G2 (Homo sapiens)
